Results on one compound are retold here after ChEMBL document CHEMBL1914355, “Discovery of new orally active prostaglandin D2 receptor antagonists” (Bioorg Med Chem, 2011).

In brackets after ≈: the same amount, converted by molar mass.

Data set [1] concerns the target T1, Prostaglandin D2 receptor (Homo sapiens, UniProt Q13258).
T1 sequence (Q13258 whole entry): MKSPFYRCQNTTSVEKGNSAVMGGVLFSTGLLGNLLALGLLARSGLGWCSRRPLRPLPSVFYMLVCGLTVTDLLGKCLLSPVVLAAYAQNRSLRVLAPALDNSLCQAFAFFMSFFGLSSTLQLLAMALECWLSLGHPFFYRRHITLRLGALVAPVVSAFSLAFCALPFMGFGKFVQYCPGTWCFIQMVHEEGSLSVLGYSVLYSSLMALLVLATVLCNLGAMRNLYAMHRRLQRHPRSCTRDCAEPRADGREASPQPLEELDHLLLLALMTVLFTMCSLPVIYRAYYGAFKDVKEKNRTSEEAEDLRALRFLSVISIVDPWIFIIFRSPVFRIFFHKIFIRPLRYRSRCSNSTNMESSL
In words: Antagonist activity at prostanoid DP receptor in human platelet rich plasma assessed as inhibition of PGD2-induced intracellular cAMP production after 10 mins by enzyme immunoassay. It counts as functional, cell-based. The note with it: in the assay text read “after 15 mins” for “after 10 mins”. The gist of the method: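 Human PRP with EDTA (~10 mmol/L) was spun at 1500 G for 15 min. Platelets were resuspended in PPP at 5.0 × 10⁵/µL with IBMX (8 mmol/L final) and an EP3 antagonist, then held 5 min at 37 °C. Compound was added for 10 min at 37 °C, then PGD₂ (3 µmol/L final) for 15 min. TCA stop, tri-n-octylamine extraction, cAMP EIA. IC50 derived from inhibition ratio.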
On the technique in general: cAMP levels reflect the balance of adenylyl cyclase and phosphodiesterase activity.

Data set [2] in a line: Volume of distribution at steady state in rat at 1 mg/kg, iv administered as single dose. Type of data set: ADME, organism-based. More on the design: dose 1 mg/kg, route intravenous. The settings on record: in vivo, read-out: Vdss. Put shortly:
(§1)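 Fasted male rats (n = 3) received a single 1 mg/kg iv dose in 30% HP-β-CD with 5% DMSO and 1 eq NaHCO₃. Jugular blood was drawn into heparin before dosing and at 5, 15, 30 min and 1, 2, 4, 6, 8, 24 h. Plasma was obtained by centrifugation at 4 °C. Parameters came from the plasma concentration-time course.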

The nature of data set [3]: Total clearance in rat at 1 mg/kg, iv administered as single dose. Type of data set: ADME, organism-based. Details: dose 1 mg/kg, route intravenous. The note with it: in vivo. Put shortly: as §1
A short description of data set [4]: Half life in rat at 1 mg/kg, iv administered as single dose. The settings on record: in vivo. Type of data set: ADME, organism-based. More on the design: dose 1 mg/kg, route intravenous. The gist of the method:
as §1

Data set [5] in a line: Half life in rat at 1 mg/kg, po administered as single dose. It counts as ADME, organism-based. Details: dose 1 mg/kg, route oral. The note with it: in vivo. Put shortly:
(§2)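 Fasted male rats (n = 3) received a single oral 1 mg/kg dose in 0.5% methylcellulose. Jugular blood was drawn into heparin before dosing and at 15, 30 min and 1, 2, 4, 6, 8, 24 h. Plasma was separated at 4 °C. Parameters came from the plasma concentration-time course.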

A short description of data set [6]: Cmax in rat at 1 mg/kg, po administered as single dose. Type of data set: ADME, organism-based. Details: dose 1 mg/kg, route oral. The settings on record: in vivo. Put shortly:
as §2

Data set [7] can be described thus: Kinetic solubility of the compound. It counts as physicochemical. The settings on record: read-out: Kinetic_solubility.
Data set [8] can be described thus: Oral bioavailability in rat at 1 mg/kg administered as single dose. Type of data set: ADME, organism-based. The settings on record: in vivo. Put shortly:
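Fasted male rats (n = 3) were given 1 mg/kg orally in 0.5% methylcellulose and 1 mg/kg iv in 30% HP-β-CD/5% DMSO/NaHCO₃, each as a single dose. Plasma from serial jugular samples was analysed. Bioavailability was derived from oral versus iv exposure, corrected for dose (D_po, D_iv).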

Data set [9] has as its target T2, Prostaglandin D2 receptor (Mus musculus, UniProt P70263).
T2 sequence (P70263 whole entry): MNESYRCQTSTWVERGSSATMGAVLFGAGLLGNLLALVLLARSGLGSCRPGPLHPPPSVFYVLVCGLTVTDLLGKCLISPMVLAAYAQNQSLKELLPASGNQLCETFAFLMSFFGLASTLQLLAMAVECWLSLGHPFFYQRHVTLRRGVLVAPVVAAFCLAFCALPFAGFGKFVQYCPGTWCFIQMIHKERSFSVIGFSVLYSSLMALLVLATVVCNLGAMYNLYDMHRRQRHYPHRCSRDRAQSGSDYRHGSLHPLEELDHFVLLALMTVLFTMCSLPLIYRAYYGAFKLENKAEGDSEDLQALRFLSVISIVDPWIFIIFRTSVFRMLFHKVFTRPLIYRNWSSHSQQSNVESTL
In words: Antagonist activity at mouse prostanoid DP receptor expressed in CHO cells assessed as inhibition of PGD2-induced intracellular cAMP production after 10 mins by enzyme immunoassay. It counts as functional, cell-based. The gist of the method: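 CHO cells expressing mDP seeded at 1 × 10⁵ cells/well and grown 2 days. They were rinsed and preincubated ~10 min at 37 °C in MEM with 2 µM diclofenac, then ~10 min in assay medium (MEM, 0.1% BSA, 1 mM IBMX, 2 µM diclofenac). Compound plus 10 nM PGD₂ was added for 10 min at 37 °C. TCA stop, tri-n-octylamine/chloroform extraction, cAMP by EIA. IC50 taken from % of maximal cAMP rise without compound.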

The nature of data set [10]: AUC (0 to infinity) in rat at 1 mg/kg, iv administered as single dose. The note with it: plasma. Type of data set: ADME, organism-based. Details: time infinity, dose 1 mg/kg, route intravenous. Put shortly: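 Single IV dose of 1 mg/kg to fasted male rats (n = 3). Vehicle: 30% HP-b-CD containing 5% DMSO with NaHCO3 (1 eq). Jugular vein blood taken in heparinized syringe pre-dose and at 5, 15, 30 min and 1, 2, 4, 6, 8, 24 h. Plasma obtained by centrifugation at 4 °C and stored at -80 °C. AUC derived from the plasma concentration–time course.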

Data set [11] in a line: AUC (0 to infinity) in rat at 1 mg/kg, po administered as single dose. It counts as ADME, organism-based. Details: time infinity, dose 1 mg/kg, route oral. The settings on record: plasma. Put shortly:
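Fasted male rats (n = 3) given a single oral dose of 1 mg/kg in 0.5% MC. Heparinized jugular vein blood sampled pre-dose and at 15, 30 min and 1, 2, 4, 6, 8, 24 h. Plasma separated by centrifugation at 4 °C and kept at -80 °C. AUC derived from the plasma concentration–time profile.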

Another data set concerns Cavia porcellus. In words: Inhibition of PGD2-induced vascular permeability in Hartley guinea pig conjunctiva at 0.1 mg/kg, po administered 1 hr before antigen challenge measured after 30 mins. Type of data set: functional. Put shortly:
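Guinea pigs (n = 8) were dosed orally 1 h before topical PGD₂ challenge (20 µL/eye). 5% Evans blue (1 mL/kg iv) was given immediately after challenge. After 30 min the conjunctiva was excised and dye extracted in DMF at 37 °C, with absorbance read at 620 nm. Dunnett's test versus control.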

The next data set concerns the target Prostacyclin receptor (Homo sapiens, UniProt P43119). In words: Displacement of [3H]Iloprost from human prostanoid IP receptor expressed in CHO cells after 30 mins by liquid scintillation counting. Type of data set: cell-based. The gist of the method:
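Membranes from CHO cells stably expressing hIP were incubated with 5.0 nM [³H]iloprost and graded compound concentrations in 50 mM Tris-HCl (1 mM EDTA, 10 mM MgCl₂, pH 7.5) for 30 min at room temperature. Filters (GF/B) were washed with ice-cold Tris/NaCl pH 7.5, dried 60 min at 60 °C, and counted. Nonspecific binding used excess unlabeled iloprost. Ki = IC50/(1+[L]/Kd).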
For orientation: Loss of bound radioactivity is the signal in a displacement assay; it reports binding, not function.

Chain of Prostacyclin receptor (P43119 whole entry): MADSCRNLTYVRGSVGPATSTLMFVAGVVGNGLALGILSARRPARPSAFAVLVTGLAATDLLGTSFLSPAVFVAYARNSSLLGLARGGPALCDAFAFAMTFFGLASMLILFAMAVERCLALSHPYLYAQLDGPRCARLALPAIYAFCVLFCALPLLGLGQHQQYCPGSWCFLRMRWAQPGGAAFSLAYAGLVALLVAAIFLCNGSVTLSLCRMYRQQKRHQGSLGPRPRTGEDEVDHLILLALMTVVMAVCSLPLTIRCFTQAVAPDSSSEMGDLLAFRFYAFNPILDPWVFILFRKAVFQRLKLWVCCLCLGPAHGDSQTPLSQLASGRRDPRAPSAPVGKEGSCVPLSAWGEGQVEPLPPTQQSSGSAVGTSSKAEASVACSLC

Turning to `Cc1cc(OC[C@@H]2CN(C)c3ccccc3O2)cc(C)c1C(=O)Nc1cc(C(C)(C)C(=O)O)ccc1Cl`, the IC50 in data set [1] worked out at 8.1 nM; in [9] it was 0.7 nM. Further, the Vd in [2] stood at 0.669 L/kg. Besides, the clearance in data set [3] is 1.8 mL/min/kg. In addition, the half-life in [4] is 6.5 h; in [5], 5.6 h. This compound also displayed a Cmax in data set [6] of 1670 ng/mL. In addition, the solubility kinetic in [7] came to 490 µg/mL (≈ 937 µM). In data set [8], this compound gave a bioavailability of 87%. The AUC(0-inf) in data set [10] came to 9520 ng·h/mL; in data set [11], 8280 ng·h/mL. In the data set on Cavia porcellus, testing at 0.1 mg/kg gave an inhibition in vivo of 58%. Moreover, at Prostacyclin receptor, the inhibitory constant (Ki) was over 10000 nM.

A word on the IC50: it is the concentration that gives 50% inhibition. By clearance is commonly meant the rate of elimination divided by the concentration. A higher clearance goes with a high capacity for elimination. Usually half-life stands for how long it takes for the measured level to halve. What is called Cmax is the maximum level reached in the sampled fluid or tissue. As a reminder, the bioavailability is dose-corrected exposure relative to a reference, in per cent. For orientation: AUC(0-inf) means the area under the concentration-time curve extrapolated to infinity. Read a high AUC(0-inf) as more exposure. Broadly, the inhibition in vivo is how much of the control response was suppressed. A low value points to a response near the control. For orientation: Ki means the equilibrium dissociation constant of an inhibitor or competing ligand from its target.
